ChEMBL document CHEMBL4033712, “Synthesis and biological evaluation of new C-12(α/β)-(N-) sulfamoyl-phenylamino-14-deoxy-andrographolide derivatives as potent anti-cancer agents” (Bioorg Med Chem Lett, 2017)

Columns and labels:
Assay type in all cases: functional
UACC-257 = assay: Anticancer activity against human UACC257 cells assessed as cell growth at 10 uM after 48 hrs by sulforhodamine B assay relative to control; conditions: UACC-257, 48 h, read-out: Activity
Summary of the method: (§1)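 NCI-60 single-dose screen: compound added at 10 µM, cultures incubated 48 h. End point by sulforhodamine B protein-binding dye. Value reported as percent growth of treated cells relative to untreated control cells.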

SF-295 = assay: Anticancer activity against human SF295 cells assessed as cell growth at 10 uM after 48 hrs by sulforhodamine B assay relative to control; conditions: SF-295, 48 h, read-out: Activity
Summary of the method: (§2)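 Single-dose NCI-60 panel screen: compound added at 10 µM and the culture incubated 48 h. The end point was read by protein staining with sulforhodamine B. The value is percent growth of treated cells relative to untreated control cells, reported as a mean graph across the panel.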

NCI-H23 = assay: Anticancer activity against human NCI-H23 cells assessed as cell growth at 10 uM after 48 hrs by sulforhodamine B assay relative to control; conditions: NCI-H23, 48 h, read-out: Activity; summary of the method: as §2
EKVX = assay: Anticancer activity against human EKVX cells assessed as cell growth at 10 uM after 48 hrs by sulforhodamine B assay relative to control; conditions: read-out: Activity; summary of the method: as §2
ACHN = assay: Anticancer activity against human ACHN cells assessed as cell growth at 10 uM after 48 hrs by sulforhodamine B assay relative to control; conditions: read-out: Activity; summary of the method: as §2
NCI/ADR-RES = assay: Anticancer activity against human NCI/ADR-RES cells assessed as cell growth at 10 uM after 48 hrs by sulforhodamine B assay relative to control; conditions: read-out: Activity; summary of the method: as §2
K562 = assay: Anticancer activity against human K562 cells assessed as cell growth at 10 uM after 48 hrs by sulforhodamine B assay relative to control; conditions: K562, 48 h, read-out: Activity; summary of the method: as §2
BT-549 = assay: Anticancer activity against human BT549 cells assessed as cell growth at 10 uM after 48 hrs by sulforhodamine B assay relative to control; conditions: BT-549, 48 h, read-out: Activity; summary of the method: as §2
PC-3 = assay: Anticancer activity against human PC3 cells assessed as cell growth at 10 uM after 48 hrs by sulforhodamine B assay relative to control; conditions: PC-3, 48 h, read-out: Activity; summary of the method: as §2
HT-29 = assay: Anticancer activity against human HT-29 cells assessed as cell growth at 10 uM after 48 hrs by sulforhodamine B assay relative to control; conditions: HT-29, 48 h, read-out: Activity; summary of the method: as §2
LOX IMVI = assay: Anticancer activity against human LOXIMVI cells assessed as cell growth at 10 uM after 48 hrs by sulforhodamine B assay relative to control; conditions: read-out: Activity; summary of the method: as §2
OVCAR-3 = assay: Anticancer activity against human OVCAR3 cells assessed as cell growth at 10 uM after 48 hrs by sulforhodamine B assay relative to control; conditions: OVCAR-3, 48 h, read-out: Activity; summary of the method: as §2
SR = assay: Anticancer activity against human SR cells assessed as cell growth at 10 uM after 48 hrs by sulforhodamine B assay relative to control; conditions: read-out: Activity; summary of the method: as §1
SK-MEL-28 = assay: Anticancer activity against human SK-MEL-28 cells assessed as cell growth at 10 uM after 48 hrs by sulforhodamine B assay relative to control; conditions: SK-MEL-28, 48 h, read-out: Activity; summary of the method: as §2
HCT-15 = assay: Anticancer activity against human HCT15 cells assessed as cell growth at 10 uM after 48 hrs by sulforhodamine B assay relative to control; conditions: HCT-15, 48 h, read-out: Activity; summary of the method: as §2
CAKI-1 = assay: Anticancer activity against human Caki1 cells assessed as cell growth at 10 uM after 48 hrs by sulforhodamine B assay relative to control; conditions: CAKI-1, 48 h, read-out: Activity; summary of the method: as §2
M14 = assay: Anticancer activity against human M14 cells assessed as cell growth at 10 uM after 48 hrs by sulforhodamine B assay relative to control; conditions: M14, 48 h, read-out: Activity; summary of the method: as §2
SK-OV-3 = assay: Anticancer activity against human SKOV3 cells assessed as cell growth at 10 uM after 48 hrs by sulforhodamine B assay relative to control; conditions: SK-OV-3, 48 h, read-out: Activity; summary of the method: as §2
MDA-MB-435 = assay: Anticancer activity against human MDA-MB-435 cells assessed as cell growth at 10 uM after 48 hrs by sulforhodamine B assay relative to control; conditions: MDA-MB-435, 48 h, read-out: Activity; summary of the method: as §2
SNB-75 = assay: Anticancer activity against human SNB75 cells assessed as cell growth at 10 uM after 48 hrs by sulforhodamine B assay relative to control; conditions: SNB-75, 48 h, read-out: Activity; summary of the method: as §1
SW-620 = assay: Anticancer activity against human SW620 cells assessed as cell growth at 10 uM after 48 hrs by sulforhodamine B assay relative to control; conditions: SW-620, 48 h, read-out: Activity; summary of the method: as §1
SK-MEL-5 = assay: Anticancer activity against human SK-MEL-5 cells assessed as cell growth at 10 uM after 48 hrs by sulforhodamine B assay relative to control; conditions: SK-MEL-5, 48 h, read-out: Activity; summary of the method: as §2
NCI-H226 = assay: Anticancer activity against human NCI-H226 cells assessed as cell growth at 10 uM after 48 hrs by sulforhodamine B assay relative to control; conditions: NCI-H226, 48 h, read-out: Activity; summary of the method: as §2
COLO 205 = assay: Anticancer activity against human COLO205 cells assessed as cell growth at 10 uM after 48 hrs by sulforhodamine B assay relative to control; conditions: COLO 205, 48 h, read-out: Activity; summary of the method: as §2
CCRF-CEM = assay: Anticancer activity against human CCRF-CEM cells assessed as cell growth at 10 uM after 48 hrs by sulforhodamine B assay relative to control; conditions: read-out: Activity; summary of the method: as §2
MDA-MB-231 = assay: Anticancer activity against human MDA-MB-231 cells assessed as cell growth at 10 uM after 48 hrs by sulforhodamine B assay relative to control; conditions: MDA-MB-231, 48 h, read-out: Activity; summary of the method: as §2
MDA-MB-468 = assay: Anticancer activity against human MDA-MB-468 cells assessed as cell growth at 10 uM after 48 hrs by sulforhodamine B assay relative to control; conditions: MDA-MB-468, 48 h, read-out: Activity; summary of the method: as §2
RPMI-8226 = assay: Anticancer activity against human RPMI8226 cells assessed as cell growth at 10 uM after 48 hrs by sulforhodamine B assay relative to control; conditions: RPMI-8226, 48 h, read-out: Activity; summary of the method: as §2
Hs-578T = assay: Anticancer activity against human Hs 578T cells assessed as cell growth at 10 uM after 48 hrs by sulforhodamine B assay relative to control; conditions: read-out: Activity; summary of the method: as §2
MCF7 = assay: Anticancer activity against human MCF7 cells assessed as cell growth at 10 uM after 48 hrs by sulforhodamine B assay relative to control; conditions: MCF7, 48 h, read-out: Activity; summary of the method: as §2
U-251 = assay: Anticancer activity against human U251 cells assessed as cell growth at 10 uM after 48 hrs by sulforhodamine B assay relative to control; conditions: U-251, 48 h, read-out: Activity; summary of the method: as §1
UO-31 = assay: Anticancer activity against human UO31 cells assessed as cell growth at 10 uM after 48 hrs by sulforhodamine B assay relative to control; conditions: UO-31, 48 h, read-out: Activity; summary of the method: as §1

Compound: C=C1CC[C@@H]2[C@](C)(COC(C)=O)[C@H](OC(C)=O)CC[C@@]2(C)[C@H]1CC(Nc1ccc(S(=O)(=O)Nc2nc(C)cc(C)n2)cc1)C1=CCOC1=O (some centres undefined)
- growth at 10 µM (UACC-257): 67.9%
- growth at 10 µM (SF-295): 97%
- growth at 10 µM (NCI-H23): 84.3%
- growth at 10 µM (EKVX): 74.5%
- growth at 10 µM (ACHN): 71.6%
- growth at 10 µM (NCI/ADR-RES): 66.7%
- growth at 10 µM (K562): 19.1%
- growth at 10 µM (BT-549): 71.9%
- growth at 10 µM (PC-3): 65.2%
- growth at 10 µM (HT-29): 46.2%
- growth at 10 µM (LOX IMVI): -60.6%
- growth at 10 µM (OVCAR-3): 44.8%
- growth at 10 µM (SR): 22.2%
- growth at 10 µM (SK-MEL-28): 83.5%
- growth at 10 µM (HCT-15): 49.2%
- growth at 10 µM (CAKI-1): 74%
- growth at 10 µM (M14): 63.8%
- growth at 10 µM (SK-OV-3): 112%
- growth at 10 µM (MDA-MB-435): 67%
- growth at 10 µM (SNB-75): 44.6%
- growth at 10 µM (SW-620): 40%
- growth at 10 µM (SK-MEL-5): 74.2%
- growth at 10 µM (NCI-H226): 86.7%
- growth at 10 µM (COLO 205): 77%
- growth at 10 µM (CCRF-CEM): 2.96%
- growth at 10 µM (MDA-MB-231): 107%
- growth at 10 µM (MDA-MB-468): 41%
- growth at 10 µM (RPMI-8226): 2.24%
- growth at 10 µM (Hs-578T): 99.8%
- growth at 10 µM (MCF7): 40.3%
- growth at 10 µM (U-251): 48.2%
- growth at 10 µM (UO-31): 71.2%

Compound: C=C1CC[C@@H]2[C@](C)(COC(C)=O)[C@H](OC(C)=O)CC[C@@]2(C)[C@H]1CC(Nc1ccc(S(=O)(=O)Nc2ncccn2)cc1)C1=CCOC1=O (some centres undefined)
- growth at 10 µM (UACC-257): 16.6%
- growth at 10 µM (SF-295): 68%
- growth at 10 µM (NCI-H23): 29.6%
- growth at 10 µM (EKVX): 68.3%
- growth at 10 µM (ACHN): -56.1%
- growth at 10 µM (NCI/ADR-RES): 16.1%
- growth at 10 µM (K562): 4.6%
- growth at 10 µM (BT-549): -32%
- growth at 10 µM (PC-3): 15.1%
- growth at 10 µM (HT-29): -48.6%
- growth at 10 µM (LOX IMVI): -79.8%
- growth at 10 µM (OVCAR-3): -80.6%
- growth at 10 µM (SR): -4.43%
- growth at 10 µM (SK-MEL-28): -17.7%
- growth at 10 µM (HCT-15): -51.4%
- growth at 10 µM (CAKI-1): 50.2%
- growth at 10 µM (M14): 4.76%
- growth at 10 µM (SK-OV-3): 84.7%
- growth at 10 µM (MDA-MB-435): -14.8%
- growth at 10 µM (SNB-75): 25.6%
- growth at 10 µM (SW-620): -70%
- growth at 10 µM (SK-MEL-5): 24.1%
- growth at 10 µM (NCI-H226): -16.6%
- growth at 10 µM (COLO 205): -12.1%
- growth at 10 µM (CCRF-CEM): -26.2%
- growth at 10 µM (MDA-MB-231): -1.01%
- growth at 10 µM (MDA-MB-468): -54%
- growth at 10 µM (RPMI-8226): -12.7%
- growth at 10 µM (Hs-578T): 51.2%
- growth at 10 µM (MCF7): -19.6%
- growth at 10 µM (U-251): -19%
- growth at 10 µM (UO-31): -17.9%
